Compound activity as filed in PubChem BioAssay.
Compounds with a hit are over-represented: about 3.5% of the library has one in this group of screens.
FXIa inh 1536: inhibitors of human coagulation factor XIa; P03951; purified FXIa, Boc-Glu-Ala-Arg-AMC fluorogenic substrate; inhibition, % at 5 µM; 220,000 compounds, 0.14% hits;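 active means inhibition of at least 40%; inactive means inhibition below 40%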;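 further: fluorescence of freed AMC excited at 355 nm; 0% = enzyme without compound and 100% = no enzyme blank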
AHR act: activates the human aryl hydrocarbon receptor | AHR-responsive luciferase reporter cells, luminescence | activation, % at 5 µM | 320,000 compounds, 2.5% hits | AID 2796; in the data active means activation above about 47%;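 further: 0% = vehicle wells and 100% = reference agonist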
Target sequence (P35869 whole entry, looked up): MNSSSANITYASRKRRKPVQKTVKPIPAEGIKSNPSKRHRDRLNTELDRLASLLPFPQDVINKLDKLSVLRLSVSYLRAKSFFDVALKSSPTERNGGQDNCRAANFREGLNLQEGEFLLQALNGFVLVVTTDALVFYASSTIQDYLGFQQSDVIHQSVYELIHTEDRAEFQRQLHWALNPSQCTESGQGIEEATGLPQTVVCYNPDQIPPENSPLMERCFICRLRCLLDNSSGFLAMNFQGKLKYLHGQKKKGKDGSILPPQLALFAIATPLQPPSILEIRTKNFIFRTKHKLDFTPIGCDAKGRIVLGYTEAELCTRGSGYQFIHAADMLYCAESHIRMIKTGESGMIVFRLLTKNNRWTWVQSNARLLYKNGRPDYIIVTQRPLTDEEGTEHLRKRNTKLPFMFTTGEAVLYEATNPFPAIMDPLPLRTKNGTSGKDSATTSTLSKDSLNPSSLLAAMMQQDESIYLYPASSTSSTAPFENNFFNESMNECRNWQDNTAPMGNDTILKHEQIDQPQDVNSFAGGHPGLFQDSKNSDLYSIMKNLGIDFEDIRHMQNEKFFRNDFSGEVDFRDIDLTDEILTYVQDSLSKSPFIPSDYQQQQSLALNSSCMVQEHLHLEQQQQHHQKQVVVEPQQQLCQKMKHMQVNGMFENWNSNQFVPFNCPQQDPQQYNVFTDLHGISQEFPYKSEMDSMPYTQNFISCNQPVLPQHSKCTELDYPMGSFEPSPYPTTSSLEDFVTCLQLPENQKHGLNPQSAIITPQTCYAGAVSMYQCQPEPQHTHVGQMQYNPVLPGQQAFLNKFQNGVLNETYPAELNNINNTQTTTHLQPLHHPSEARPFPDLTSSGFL
STAT3 act: STAT3 signaling activation; U3A cells, IL-6 STAT3-luciferase reporter, luminescence; 100% = signal with IL-6 EC80 alone; 190,000 compounds, 0.91% hits; activation (% of control), % at 5.6 µM; AID 871;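 active means activation above the screen-wide mean of compound activation plus 3 SD, cut at about 130% in these data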;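 further: 0% = background luminescence of wells with medium and substrate only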
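Material: STAT3-luciferase reporter U3A cells. Controls: IL-6-treated wells, 100% activation. Read-out: % activation versus median of IL-6-stimulated wells. Probe or stimulus: IL-6 stimulus at 33 ng/mL final. Timing: compound 1 h, then IL-6 6 h at 37 °C. Signal: reporter luminescence signal.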
FXIIa inh 1536: factor XIIa (human) inhibition; P00748; purified FXIIa, Boc-QGR-AMC fluorogenic substrate, 2 h; inhibition, % at 5 µM; 220,000 compounds, 0.3% hits; AID 800; in the data active means inhibition above about 40%;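 further: 0% = enzyme with no compound and 100% = blank without enzyme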
hK5 inh: inhibitors of human kallikrein 5; Q9Y337; 210,000 compounds, 0.59% hits; inhibition, % at 5 µM; recombinant hK5, fluorogenic AMC substrate cleavage;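 active means inhibition of 40% or more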;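 further: 0% = enzyme controls without compound and 100% = no-enzyme blanks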
Thrombin inh: inhibitors of human thrombin | P00734 | alpha-thrombin, Boc-VPR-AMC fluorogenic substrate cleavage | inhibition, % at 5 µM | 220,000 compounds, 0.26% hits;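 active means inhibition at or above 40%; inactive means inhibition below 40%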;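 further: 0% = enzyme with no compound and 100% = wells without enzyme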
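System: Human alpha-thrombin protein | Medium: pH 7.5 Tris (50 mM) with NaCl 150 mM, Tween 20 0.05% | Times: Enzyme reaction carried out at room temperature | Detection: AMC fluorescence, 355/460 nm | Evaluation: Percent inhibition scaled between no-compound controls and no-enzyme blanks | Benchmarks: Enzyme without compound as high, wells lacking enzyme as low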
An asterisk follows results filed as active; nt = not tested or not shown.

SMILES	FXIa inh 1536	AHR act	STAT3 act	FXIIa inh 1536	hK5 inh	Thrombin inh
CCOc1cc2c(cc1OCC)-n1cccc1C(c1ccc(C(C)C)cc1)NC2 (stereo not given)	nt	3	nt	nt	nt	nt
O=C1NC(=S)N(C2CC2)C(=O)/C1=C/c1ccc2c(c1)CCN2CCCCl	15	12	106	43*	21	25
COC(=O)C(O)(c1ccc(N=Cc2ccccc2O)c(C)c1)C(F)(F)F (stereo not given)	4	1	98	8	-19	-5
Nc1c2c(nc3sc4c(c13)CCCC4)CCCCC2	-7	58*	92	13	-5	-9
FC(F)(F)c1ccc2c(c1)ncn2C1CCN(Cc2nnnn2C2CCCCC2)CC1	-7	56*	96	-6	-1	-5
CCn1c(=O)cc(OCC(=O)N2CCN(Cc3ccc4c(c3)OCO4)CC2)c2ccccc21	7	55*	92	22	-5	4
CN1CCC(O)(c2cccs2)C(C(=O)c2cccs2)C1 (stereo not given)	nt	0	nt	nt	nt	nt
CC(=NCCO)c1c(O)n(C2CCCCC2)c(=O)[nH]c1=O	3	0	102	21	-23	3
Clc1ccc(-c2nc3ccc(Cl)cn3c2CN2CCOCC2)cc1	1	62*	85	13	-22	-4
O=C(COc1ccc(Br)cc1)N1CCN(Cc2c[nH]c3ccccc23)CC1	-4	14	135*	-16	-11	-5
Oc1ccc2c3c1O[C@H]1c4[nH]c5ccccc5c4C[C@@]4(O)C(C2)N(CC2CC2)CC[C@]314	nt	1	nt	nt	nt	nt
COc1cccc(CCNCc2ccc(SC)cc2)c1	2	0	88	9	-2	-4
CC(C)(C)c1ccc(O)c(N=Cc2c(O)ccc3ccccc23)c1	nt	64*	nt	nt	nt	nt
O=C(c1ccccc1)c1cn(CC(=O)N2CCCc3ccccc32)c2ccccc12	5	4	98	14	-13	-8
COc1ccc2c(c1)CC1(CN2C)C(=O)NC(=O)N(c2ccc(C)cc2)C1=O (stereo not given)	-4	52*	117	11	-7	1
Cc1cccc(C(=O)NC(Oc2ccccc2)C(Cl)(Cl)Cl)c1 (stereo not given)	4	50*	98	12	-11	1
CCc1c(C)nc(N)nc1N1N=C1SCC#N	32	-1	106	58*	7	0
COC(=O)C1=C(c2ccc(-c3ccccc3)c(F)c2)C[C@@H]2CC[C@H]1N2C(=O)N1CCOCC1	nt	-1	nt	nt	nt	nt
OCC#CC[N+]1(CC#Cc2ccccc2)CCOCC1	33	-1	102	30	78*	36
Cc1nc2ccccc2n1C1CCN(Cc2nnnn2CCc2ccccc2)CC1	-13	9	109	43*	-2	-4
Nc1c2c(nc3sc4c(c13)CCCC4)CCCC2	-2	15	94	15	5	-6
N#CC(Br)Br	nt	-1	nt	nt	nt	nt
CC[C@]12C=CCN3CCC4(c5cc(Br)c(OC)cc5N(C)C4[C@@](O)(C(=O)OC)[C@@H]1OC(C)=O)C32 (stereo not given in full)	21	0	102	28	43*	28
CCC(=O)c1c(O)n(C2CCCCCC2)c(=O)[nH]c1=O	-3	1	104	20	46*	24
CN1c2ccc([N+](=O)[O-])cc2CC2(C(=O)NC(=O)N(c3ccc(Br)cc3)C2=O)C1c1ccccc1 (stereo not given)	8	76*	109	6	3	-2
SMILES	FXIa inh 1536	AHR act	STAT3 act	FXIIa inh 1536	hK5 inh	Thrombin inh
Clc1ccccc1NC1=NCCCS1	nt	-1	nt	nt	nt	nt
O=C(O)c1ccc(N=Cc2c(O)n(Cc3ccc(F)cc3)c(=O)[nH]c2=O)cc1	31	2	nt	41*	30	32
CCOP(=O)(OCC)C(NC(=O)c1cccc(C)c1)C(Cl)(Cl)Cl (stereo not given)	5	-2	nt	-3	-1	-7
Clc1ccccc1Nc1ncnc(-n2cccc2)n1	-7	101*	119	-5	-16	-5
Cc1nn(CC(=O)N2CCC3(CC2)OCCO3)c(=O)c2cc3ccccc3n12	nt	3	nt	nt	nt	nt
O=C(C1CC(c2ccc(Cl)c(Cl)c2)=NO1)N1CCC2(CC1)OCCO2 (stereo not given)	2	-2	90	48*	6	7
CNC(=O)Oc1cccc2ccccc12	18	8	nt	28	42*	22
CC1CCCN(CC(=O)N2CCCc3ccccc32)C1 (stereo not given)	2	0	96	19	87*	28
Cc1cc(OCC(=O)NCc2ccncc2)c2c3c(c(=O)oc2c1)CCCC3	nt	64*	nt	nt	nt	nt
COc1ccc(CN2C(=O)NC(=O)/C(=C/c3ccc([N+](=O)[O-])o3)C2=O)cc1	-5	nt	101	5	-17	2
O=c1c2ccccc2nc(CNc2ccccc2)n1-c1ccccc1	3	14	nt	12	2	-4
OC1(c2ccccc2F)CC2CCC(C1)N2CCN1CCOCC1 (stereo not given)	33	-1	107	-162	55*	23
Cc1cc(=O)oc2c(C)c(OCC(=O)N3CCC(C(=O)O)(c4ccccc4)CC3)ccc12	nt	-1	nt	nt	nt	nt
C=C(C)C(Cc1c(OC)ccc(C(=O)/C=C/c2ccc(O)cc2)c1O)OO (stereo not given)	nt	-1	nt	nt	nt	nt
CN(C)C(=O)Oc1ccc2ccccc2c1Cl	8	-7	116	23	6	2
COC(=O)C1=C(c2ccc(OC)c(OC)c2)C[C@@H]2CC[C@H]1N2C(=O)NCc1cccc2ccccc12	nt	-2	nt	nt	nt	nt
CCOC(=O)CC(NC(=O)C(Cc1ccc(N(CCCl)CCCl)cc1)NC(C)=O)C(=O)OCC (stereo not given)	-5	1	111	10	-3	3
COc1ccc2[nH]cc(CCN)c2c1	8	3	102	15	-2	2
CN(C(=O)Oc1cccc2cccnc12)c1ccccc1	14	0	90	44*	22	16
C[C@]12CCC3C(CC[C@H]4C[C@@H](O)CC[C@]34C)C1CC[C@@H]2OC(=O)[C@H](N)CCCCN (stereo not given in full)	nt	0	nt	nt	nt	nt
O=C1NC(=O)C2(Cc3ccccc3N3CCCC32)C(=O)N1c1ccccc1 (stereo not given)	3	24	126	11	-17	-1
N#CC(C#N)=Cc1ccc(C=C(C#N)C#N)cc1	-3	nt	nt	2	0	-4
CCS(=O)(=O)Nc1cccc(C(=C2CCCCC2)c2cnc[nH]2)c1	nt	58*	nt	nt	nt	nt
O=c1c2cc(Cl)cc(Cl)c2nc(CN2CCOCC2)n1-c1ccccc1F	0	4	105	17	-6	3
O=C1NC(=O)N(Cc2ccccc2Cl)C(=O)/C1=C/c1cccs1	29	-3	109	39	50*	11
Cc1cc(OCCN2CC2)c2ccccc2n1	2	2	nt	8	3	1
